High-throughput results: PubChem BioAssay, several laboratories
Only some compounds are listed: those with a hit (about 2.6% of all), similar ones and a draw of the others.
MC4R antag cAMP: antagonists of human melanocortin 4 receptor (MC4R); P32245; MC4R-expressing cells, MTII-stimulated cAMP, LANCE TR-FRET; inhibition, % at 6.5 µM; 360,000 compounds, 0.48% hits;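 active = inhibition above its plate's cutoff, the mean of tested wells on that plate plus 3 SD, cut at about 29% in these data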
Target sequence (P32245 whole entry, looked up): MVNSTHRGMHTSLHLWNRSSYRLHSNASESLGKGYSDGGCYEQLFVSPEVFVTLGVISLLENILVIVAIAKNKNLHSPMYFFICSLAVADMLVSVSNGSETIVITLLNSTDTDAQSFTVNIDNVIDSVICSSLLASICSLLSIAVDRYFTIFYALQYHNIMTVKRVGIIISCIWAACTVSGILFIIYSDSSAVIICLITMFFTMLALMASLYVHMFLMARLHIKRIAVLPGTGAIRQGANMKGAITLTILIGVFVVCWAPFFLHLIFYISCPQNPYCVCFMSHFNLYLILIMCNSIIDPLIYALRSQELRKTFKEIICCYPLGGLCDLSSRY
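material = U2OS cells stably expressing human melanocortin 4 receptor (MC4R) | also added = Melanotan II challenge | dosing = single nominal compound dose of 6.5 µM | detection = TR-FRET with Eu-cAMP and labeled anti-cAMP, 671 nm | replication = singlicate | timing = compound 30 min, challenge 1 h, detection 1 h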
ABCB6 inh 2: blocks the human ABCB6 transporter | 360,000 compounds, 0.19% hits | fluorescence ratio to DMSO, % at 10 µM | K562-ABCB6 porphyrin accumulation, flow cytometry, 1 h; stronger effect = lower value;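 active = fluorescence ratio to DMSO below 75%, the collection mean minus 3 SD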;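 note: signal is porphyrin accumulated inside mitochondria; lower ratio means ABCB6 inhibition with less porphyrin fluorescence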
hiPSC survival: hiPSC single-cell survival enhancement | survival enhancement, % at 20 µM | 360,000 compounds, 0.044% hits | ATPlite luminescence; 100% = ROCK inhibitor wells, 0% = DMSO | AID 602274; in the data active = survival enhancement above about 18%;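 note: cells exposed to compounds for 16 hours before the ATP read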
Tb MetRS inh: blocks T. brucei methionyl-tRNA synthetase activity | purified T. brucei MetRS, ATP depletion, Kinase-Glo luminescence | inhibition, % at 11.9 µM | 360,000 compounds, 0.4% hits | AID 624268;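 active = inhibition above a per-plate cutoff of the control wells' mean inhibition plus 3 SD, cut at about 5.5% in these data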
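Assay system: T. brucei methionyl-tRNA synthetase, purified | Medium: HEPES buffer with MgCl2, KCl, DTT, spermine, BSA, pyrophosphatase | Compound: 11.9 µM single point | Incubation: 15 min enzyme-compound preincubation, 2 h reaction, 10 min detection, 25 °C | Measured by: Kinase-Glo luciferase luminescence reporting remaining unconsumed ATP | Measure: % inhibition normalized to control-well medians | Replication: Singlicate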
MC4R barr agon: activates human MC4R beta-arrestin recruitment | 360,000 compounds, 0.98% hits | activation, % at 8.9 µM | U2OS MC4R beta-arrestin complementation, luminescence; percent of melanotan II response, DMSO zero | AID 540308;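 active = activation above a per-plate cutoff, the mean activation of sample wells on that plate plus 3 SD, cut at about 8% in these data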
Granule exo inh: blocks lytic granule exocytosis. TALL-104 LAMP-1 surface exposure, flow cytometry; cells stimulated with thapsigargin and PMA. 360,000 compounds, 0.66% hits. inhibition, % at 10 µM;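 active = inhibition above about 55%, limit read from the data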
Tb MetRS conf: Trypanosoma brucei MetRS inhibition confirmed; shares compounds with Tb MetRS inh; T. brucei MetRS enzyme, luminescence (ATP depletion); inhibition, % at 11.9 µM; 1,400 compounds, 93% hits; in the data active = inhibition above about 7%
Jurkat cytotox: kills Jurkat cells in T. brucei MetRS counterscreen; shares compounds with Tb MetRS inh; inhibition, % at 8.3 µM; Jurkat cells viability, ATP luminescence; 1,400 compounds, 12% hits; AID 624413; in the data active = inhibition above about 15%
Tb MetRS inh FP: inhibits T. brucei methionyl tRNA synthetase in orthogonal FP test | AID 651607 | inhibition, % at 11.9 µM | purified T. brucei MetRS, fluorescence polarization | shares compounds with Tb MetRS inh | 1,400 compounds, 44% hits; in the data active = inhibition above about 17%
Each line names hits and unclear results; the compound was inactive in the other large screens (follow-up assays come after a bar, where shown).

O=C1COc2ccc(C(=O)CSc3nnc(NCc4ccccc4)s3)cc2N1	Tb MetRS inh 8.7 | Tb MetRS conf 13.1 | Jurkat cytotox inactive | Tb MetRS inh FP inactive
Cc1[nH]c2ccccc2c1C(=O)C(=O)N1CCN(c2ccccc2Cl)CC1	Tb MetRS inh 9.0 | Tb MetRS conf 28.2 | Jurkat cytotox inactive | Tb MetRS inh FP inactive
O=C(Nc1cccc2ncccc12)c1ccc(Br)c([N+](=O)[O-])c1	Tb MetRS inh 31.0 | Tb MetRS conf 56.4 | Jurkat cytotox 21.6 | Tb MetRS inh FP 35.2
COc1ccccc1N1CCN(C(=O)C(=O)c2c(C)[nH]c3ccccc23)CC1	Tb MetRS inh 6.6 | Tb MetRS conf 19.3 | Jurkat cytotox inactive | Tb MetRS inh FP inactive
Cc1nc(Nc2ccccc2)[nH]c(=O)c1CCC(C)C	Tb MetRS inh 7.5 | Tb MetRS conf 52 | Jurkat cytotox inactive | Tb MetRS inh FP 24
OCCCCc1nccc2c1[nH]c1ccccc12	none
CCOC(=O)c1oc2ccc(S(=O)(=O)N3CCOCC3)cc2c1C	none
O=C(CSc1nnc(Nc2ccccc2)s1)NC1CCS(=O)(=O)C1 (centres undefined)	Tb MetRS inh 9.4 | Tb MetRS conf 27 | Jurkat cytotox inactive | Tb MetRS inh FP inactive
CCc1ccc(NCc2cc3c(C)nn(-c4ccccc4)c3[nH]c2=O)cc1	none
O=C(NCc1ccccc1Cl)C1CCN(S(=O)(=O)N2CCC3(CC2)OCCO3)CC1	none
COc1ccc(OCCC(=O)OCC(=O)Nc2ccc(Br)cc2)cc1	Tb MetRS inh 16.6 | Tb MetRS conf 17.8 | Jurkat cytotox inactive | Tb MetRS inh FP inactive
CN(C)CCN(C(=O)CCS(=O)(=O)c1ccccc1)c1nc2cc3c(cc2s1)OCO3	none
Cc1nc(-c2ccc(F)cc2)c(CC(=O)N(C)CC(=O)Nc2cccc(F)c2)s1	none
Cc1nccn1CC(O)COc1ccc(Cl)cc1Cl (centres undefined)	Tb MetRS inh 9.5 | Tb MetRS conf 11.3 | Jurkat cytotox inactive | Tb MetRS inh FP inactive
Cn1c(=O)c2ncn(CC(=O)NCCOc3ccc(C(C)(C)C)cc3)c2n(C)c1=O	none
CCOC(=O)C1(C(C)(C)CC)CC(CSc2nc3ccccc3[nH]2)OC1=O (centres undefined)	Tb MetRS inh 5.7 | Tb MetRS conf 15.5 | Jurkat cytotox inactive | Tb MetRS inh FP inactive
CCC(C)(C)NC(=O)c1ccc2c(c1)N(CC(=O)NC1CCCC1)C(=O)C(C)(C)O2	none
Cc1[nH]c2ccccc2c1C(=O)C(=O)N1CCN(c2cccc(Cl)c2)CC1	Tb MetRS inh 7.1 | Tb MetRS conf 15.0 | Jurkat cytotox inactive | Tb MetRS inh FP inactive
Cc1[nH]c2ccccc2c1C(=O)C(=O)N1CC=C(c2ccccc2)CC1	Tb MetRS inh 9.1 | Tb MetRS conf 13.0 | Jurkat cytotox inactive | Tb MetRS inh FP inactive
CCN(C(=O)CSc1nnc(Nc2ccccc2)s1)C1CCS(=O)(=O)C1 (centres undefined)	Tb MetRS inh 7.4 | Tb MetRS conf 16 | Jurkat cytotox inactive | Tb MetRS inh FP inactive
Cc1nc2ccccc2c(=O)n1NC(=O)COc1ccccc1	none
S=c1nc(-c2ccc(Cl)cc2)[nH][nH]1	none
CN(C)CCOCCOc1ccc(Cl)cc1Br	Tb MetRS inh 5.7 | Tb MetRS conf 9.5 | Jurkat cytotox inactive | Tb MetRS inh FP inactive
Cc1ccc(SC[C@H](C)CN2CCC(NC(=O)OCc3ccccc3)CCC2=O)cc1 (some centres undefined)	none (no result: MC4R antag cAMP, MC4R barr agon)
COc1ccc2oc(CS(=O)c3ccccc3)c(C(=O)O)c2c1 (centres undefined)	none
